Measurements from ChEMBL document CHEMBL2385045, “Discovery of novel 4-(2-fluorophenoxy)quinoline derivatives bearing 4-oxo-1,4-dihydrocinnoline-3-carboxamide moiety as c-Met kinase inhibitors” (Bioorg Med Chem, 2013).
pIC50: −log10 of the molar value.

How the values were obtained:
[1] = Cytotoxicity against c-Met-independent human H460 cells assessed as growth inhibition after 72 hrs by MTT assay; details: NCI-H460, 72 h
A549 = experiment: Cytotoxicity against c-Met-dependent human A549 cells assessed as growth inhibition after 72 hrs by MTT assay; details: A549, 72 h
HT-29 = experiment: Cytotoxicity against c-Met-dependent human HT-29 cells assessed as growth inhibition after 72 hrs by MTT assay; details: HT-29, 72 h
MKN-45 = experiment: Cytotoxicity against c-Met-dependent human MKN45 cells assessed as growth inhibition after 72 hrs by MTT assay; details: MKN-45, 72 h
[2] = Cytotoxicity against c-Met-dependent human U87MG cells assessed as growth inhibition after 72 hrs by MTT assay; type: functional, cell-based, U-87MG ATCC; details: U-87 MG
Summary of the method: (§1)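 Cells grown in MEM with 10% FBS. About 4×10³ cells/well were seeded and incubated 24 h at 37 °C, 5% CO₂, then exposed to compound for 72 h. MTT was added (terminal 5 µg/mL) for 4 h at 37 °C, and formazan was dissolved in DMSO. IC50 is the mean of three determinations.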

SMMC-7721 = experiment: Cytotoxicity against c-Met-dependent human SMMC7721 cells assessed as growth inhibition after 72 hrs by MTT assay; type: functional, cell-based; details: SMMC-7721, 72 h; summary of the method: as §1

COc1cc2c(Oc3ccc(NC(=O)c4nn(-c5ccc(F)cc5Br)c5ccccc5c4=O)cc3F)ccnc2cc1OCCCN1CCCC1
pIC50 [1]: 5.44 | pIC50 (A549): 5.99 | pIC50 (HT-29): 5.54 | pIC50 (MKN-45): 5.76

COc1cc2c(Oc3ccc(NC(=O)c4nn(-c5ccccc5OC(F)(F)F)c5ccccc5c4=O)cc3F)ccnc2cc1OCCCN1CCOCC1
pIC50 [1]: 6.21 | pIC50 (A549): 6.32 | pIC50 (HT-29): 5.95 | pIC50 (MKN-45): 6.12 | pIC50 [2]: 5.98

COc1cc2c(Oc3ccc(NC(=O)c4nn(-c5ccc(C)cc5)c5ccccc5c4=O)cc3F)ccnc2cc1OCCCN1CCOCC1
pIC50 [1]: 5.68 | pIC50 (A549): 5.96 | pIC50 (HT-29): 5.49 | pIC50 (MKN-45): 6.17 | pIC50 [2]: 5.71

COc1cc2c(Oc3ccc(NC(=O)c4nn(-c5cc(C)ccc5C)c5ccccc5c4=O)cc3F)ccnc2cc1OCCCN1CCOCC1
pIC50 [1]: 6.23 | pIC50 (A549): 6.12 | pIC50 (HT-29): 5.94 | pIC50 (MKN-45): 7.52 | pIC50 [2]: 5.87

COc1cc2c(Oc3ccc(NC(=O)c4nn(-c5ccccc5F)c5cc(F)ccc5c4=O)cc3F)ccnc2cc1OCCCN1CCCCC1
pIC50 [1]: 5.48 | pIC50 (A549): 5.49 | pIC50 (HT-29): 5.29 | pIC50 (MKN-45): 5.55

COc1cc2c(Oc3ccc(NC(=O)c4nn(-c5ccccc5Cl)c5cc(F)ccc5c4=O)cc3F)ccnc2cc1OCCCN1CCCCC1
pIC50 [1]: 5.82 | pIC50 (A549): 5.74 | pIC50 (HT-29): 5.61 | pIC50 (MKN-45): 5.79

COc1cc2c(Oc3ccc(NC(=O)c4nn(-c5ccccc5F)c5cc(F)ccc5c4=O)cc3F)ccnc2cc1OCCCN1CCOCC1
pIC50 [1]: 5.65 | pIC50 (A549): 5.69 | pIC50 (HT-29): 5.53 | pIC50 (MKN-45): 5.81

COc1cc2c(Oc3ccc(NC(=O)c4nn(-c5ccccc5Cl)c5cc(F)ccc5c4=O)cc3F)ccnc2cc1OCCCN1CCC(C)CC1
pIC50 [1]: 5.90 | pIC50 (A549): 5.98 | pIC50 (HT-29): 5.86 | pIC50 (MKN-45): 5.81

COc1cc2c(Oc3ccc(NC(=O)c4nn(-c5ccc(Cl)cc5Cl)c5ccccc5c4=O)cc3F)ccnc2cc1OCCCN1CCCCC1
pIC50 [1]: 5.99 | pIC50 (A549): 6.33 | pIC50 (HT-29): 6.00 | pIC50 (MKN-45): 6.23

COc1cc2c(Oc3ccc(NC(=O)c4nn(-c5c(Cl)cccc5Cl)c5ccccc5c4=O)cc3F)ccnc2cc1OCCCN1CCCCC1
pIC50 [1]: 6.11 | pIC50 (A549): 6.39 | pIC50 (HT-29): 5.94 | pIC50 (MKN-45): 6.41 | pIC50 [2]: 5.87

COc1cc2c(Oc3ccc(NC(=O)c4nn(-c5ccc(C)cc5C)c5ccccc5c4=O)cc3F)ccnc2cc1OCCCN1CCCCC1
pIC50 [1]: 5.80 | pIC50 (A549): 5.89 | pIC50 (HT-29): 5.45 | pIC50 (MKN-45): 5.73

COc1cc2c(Oc3ccc(NC(=O)c4nn(-c5ccccc5Br)c5ccccc5c4=O)cc3F)ccnc2cc1OCCCN1CCC(C)CC1
pIC50 [1]: 6.08 | pIC50 (A549): 6.46 | pIC50 (HT-29): 5.87 | pIC50 (MKN-45): 6.55 | pIC50 [2]: 5.67

COc1cc2c(Oc3ccc(NC(=O)c4nn(-c5cccc(C(F)(F)F)c5)c5ccccc5c4=O)cc3F)ccnc2cc1OCCCN1CCC(C)CC1
pIC50 [1]: 6.26 | pIC50 (A549): 6.68 | pIC50 (HT-29): 5.99 | pIC50 (MKN-45): 6.80 | pIC50 [2]: 6.14

COc1cc2c(Oc3ccc(NC(=O)c4nn(-c5ccc(C)cc5)c5ccccc5c4=O)cc3F)ccnc2cc1OCCCN1CCC(C)CC1
pIC50 [1]: 5.70 | pIC50 (A549): 5.98 | pIC50 (HT-29): 5.55 | pIC50 (MKN-45): 5.91

COc1cc2c(Oc3ccc(NC(=O)c4nn(-c5cc(C(F)(F)F)ccc5Cl)c5ccccc5c4=O)cc3F)ccnc2cc1OCCCN1CCCC1
pIC50 [1]: 6.21 | pIC50 (A549): 6.70 | pIC50 (HT-29): 5.95 | pIC50 (MKN-45): 6.77 | pIC50 [2]: 5.85

COc1cc2c(Oc3ccc(NC(=O)c4nn(-c5cc(C)ccc5C)c5ccccc5c4=O)cc3F)ccnc2cc1OCCCN1CCCC1
pIC50 [1]: 5.69 | pIC50 (A549): 5.94 | pIC50 (HT-29): 5.52 | pIC50 (MKN-45): 6.38 | pIC50 [2]: 5.61

COc1cc2c(Oc3ccc(NC(=O)c4nn(-c5cccc(F)c5)c5ccccc5c4=O)cc3F)ccnc2cc1OCCCN1CCCCC1
pIC50 [1]: 6.04 | pIC50 (A549): 6.96 | pIC50 (HT-29): 5.73 | pIC50 (MKN-45): 6.85 | pIC50 [2]: 5.61 | pIC50 (SMMC-7721): 5.69
